Experimental data from ChEMBL document CHEMBL4033676, “Design, synthesis and biological evaluation of 3,4-dihydro-2(1H)-quinoline-O-alkylamine derivatives as new multipotent cholinesterase/monoamine oxidase inhibitors for the treatment of Alzheimer's disease” (Bioorg Med Chem, 2017).

What was measured:
[1] = physchem; conditions: PAMPA
[2] = molecular target: Cholinesterase (Equus caballus) (UniProt P81908); experiment: Inhibition of equine serum BuChE at 25 uM using butyrylthiocholine chloride as substrate after 15 mins by Ellman's method relative to control
Cholinesterase (Equus caballus), sequence (P81908 whole entry): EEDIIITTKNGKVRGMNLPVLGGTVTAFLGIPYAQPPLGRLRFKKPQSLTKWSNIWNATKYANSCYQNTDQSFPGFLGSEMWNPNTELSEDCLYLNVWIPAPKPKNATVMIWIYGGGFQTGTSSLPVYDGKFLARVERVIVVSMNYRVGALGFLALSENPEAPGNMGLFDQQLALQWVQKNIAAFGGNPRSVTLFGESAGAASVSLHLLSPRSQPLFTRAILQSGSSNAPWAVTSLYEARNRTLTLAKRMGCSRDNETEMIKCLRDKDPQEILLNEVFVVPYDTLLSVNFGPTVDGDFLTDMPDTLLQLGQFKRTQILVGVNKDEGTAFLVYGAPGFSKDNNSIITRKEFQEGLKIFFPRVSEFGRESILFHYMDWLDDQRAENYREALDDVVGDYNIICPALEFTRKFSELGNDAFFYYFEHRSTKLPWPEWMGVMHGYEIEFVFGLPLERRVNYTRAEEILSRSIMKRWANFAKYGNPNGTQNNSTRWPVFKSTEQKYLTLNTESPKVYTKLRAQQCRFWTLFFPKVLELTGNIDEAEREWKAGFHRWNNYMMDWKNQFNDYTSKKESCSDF

[3] = molecular target: Acetylcholinesterase (Electrophorus electricus) (UniProt O42275); experiment: Inhibition of electric eel AChE at 25 uM using acetylthiocholine chloride as substrate after 15 mins by Ellman's method relative to control
Acetylcholinesterase (Electrophorus electricus), sequence (O42275 24-633 limits assumed): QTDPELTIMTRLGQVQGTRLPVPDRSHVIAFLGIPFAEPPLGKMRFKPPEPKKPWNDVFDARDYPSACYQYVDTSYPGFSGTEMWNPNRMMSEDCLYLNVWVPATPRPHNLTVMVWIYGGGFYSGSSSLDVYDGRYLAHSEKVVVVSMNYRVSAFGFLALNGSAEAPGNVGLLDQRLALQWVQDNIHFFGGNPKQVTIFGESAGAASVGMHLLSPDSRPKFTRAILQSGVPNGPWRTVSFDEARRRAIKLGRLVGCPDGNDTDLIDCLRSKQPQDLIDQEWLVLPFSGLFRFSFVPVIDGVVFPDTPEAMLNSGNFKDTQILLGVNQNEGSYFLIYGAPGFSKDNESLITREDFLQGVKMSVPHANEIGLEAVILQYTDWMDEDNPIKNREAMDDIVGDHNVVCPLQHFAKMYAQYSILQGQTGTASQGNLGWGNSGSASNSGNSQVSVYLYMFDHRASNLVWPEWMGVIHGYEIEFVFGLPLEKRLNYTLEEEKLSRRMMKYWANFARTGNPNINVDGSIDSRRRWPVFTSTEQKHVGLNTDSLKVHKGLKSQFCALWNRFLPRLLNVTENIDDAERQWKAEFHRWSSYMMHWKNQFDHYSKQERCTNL

[4] = molecular target: T1, Acetylcholinesterase (Rattus norvegicus) (UniProt P37136); conditions: at 25 µM
T1 sequence (whole entry): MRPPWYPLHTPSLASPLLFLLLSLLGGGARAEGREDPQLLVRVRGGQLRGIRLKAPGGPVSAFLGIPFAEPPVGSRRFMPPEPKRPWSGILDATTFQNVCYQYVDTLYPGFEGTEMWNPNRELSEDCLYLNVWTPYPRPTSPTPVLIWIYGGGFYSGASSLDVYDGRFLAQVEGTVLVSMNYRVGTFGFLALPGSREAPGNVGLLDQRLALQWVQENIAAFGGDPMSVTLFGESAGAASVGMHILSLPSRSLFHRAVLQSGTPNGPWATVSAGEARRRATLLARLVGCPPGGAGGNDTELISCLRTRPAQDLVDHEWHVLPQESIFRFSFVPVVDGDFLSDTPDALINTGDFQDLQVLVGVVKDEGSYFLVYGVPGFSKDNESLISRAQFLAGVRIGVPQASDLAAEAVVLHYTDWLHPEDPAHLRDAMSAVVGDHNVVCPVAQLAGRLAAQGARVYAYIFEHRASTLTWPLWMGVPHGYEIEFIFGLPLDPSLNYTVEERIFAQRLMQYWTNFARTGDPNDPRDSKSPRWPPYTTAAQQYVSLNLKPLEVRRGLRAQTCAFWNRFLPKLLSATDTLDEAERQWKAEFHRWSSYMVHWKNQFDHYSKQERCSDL

[5] = species on record: Rattus norvegicus; experiment: Inhibition of rat serum BuChE at 25 uM using butyrylthiocholine chloride as substrate after 15 mins by Ellman's method relative to control
[6] = species on record: Rattus norvegicus; experiment: Selectivity index, ratio of IC50 for rat serum BuChE to IC50 for 5% rat cortex homogenate AChE
[7] = molecular target: T2, Amine oxidase [flavin-containing] B (Homo sapiens, UniProt P27338); experiment: biochemical; assay type: cell-based
T2 sequence (P27338 whole entry): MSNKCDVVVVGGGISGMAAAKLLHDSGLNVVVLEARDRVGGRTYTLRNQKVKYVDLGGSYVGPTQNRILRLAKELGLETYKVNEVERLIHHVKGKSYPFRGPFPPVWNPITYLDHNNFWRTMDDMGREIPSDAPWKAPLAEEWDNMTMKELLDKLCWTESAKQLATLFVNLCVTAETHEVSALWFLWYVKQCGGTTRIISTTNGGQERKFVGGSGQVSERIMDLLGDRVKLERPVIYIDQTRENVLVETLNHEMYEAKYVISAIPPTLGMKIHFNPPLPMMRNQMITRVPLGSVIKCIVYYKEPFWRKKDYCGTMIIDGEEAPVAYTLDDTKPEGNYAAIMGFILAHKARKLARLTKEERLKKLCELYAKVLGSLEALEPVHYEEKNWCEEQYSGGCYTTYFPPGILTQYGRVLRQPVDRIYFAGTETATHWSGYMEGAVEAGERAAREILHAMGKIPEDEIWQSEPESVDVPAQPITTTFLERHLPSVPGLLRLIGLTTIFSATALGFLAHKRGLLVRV

[8] = Selectivity index, ratio of IC50 for equine serum BuChE to IC50 for electric eel AChE
[9] = species on record: Homo sapiens; experiment: Selectivity index, ratio of IC50 for recombinant human MAO-B to IC50 for recombinant human MAO-A
[10] = molecular target: T3, Amine oxidase [flavin-containing] A (Homo sapiens, UniProt P21397); experiment: Inhibition of recombinant human MAO-A expressed in baculovirus infected BTI insect cells using kynuramine as substrate after 30 mins by fluorescence assay
T3 sequence (P21397 whole entry): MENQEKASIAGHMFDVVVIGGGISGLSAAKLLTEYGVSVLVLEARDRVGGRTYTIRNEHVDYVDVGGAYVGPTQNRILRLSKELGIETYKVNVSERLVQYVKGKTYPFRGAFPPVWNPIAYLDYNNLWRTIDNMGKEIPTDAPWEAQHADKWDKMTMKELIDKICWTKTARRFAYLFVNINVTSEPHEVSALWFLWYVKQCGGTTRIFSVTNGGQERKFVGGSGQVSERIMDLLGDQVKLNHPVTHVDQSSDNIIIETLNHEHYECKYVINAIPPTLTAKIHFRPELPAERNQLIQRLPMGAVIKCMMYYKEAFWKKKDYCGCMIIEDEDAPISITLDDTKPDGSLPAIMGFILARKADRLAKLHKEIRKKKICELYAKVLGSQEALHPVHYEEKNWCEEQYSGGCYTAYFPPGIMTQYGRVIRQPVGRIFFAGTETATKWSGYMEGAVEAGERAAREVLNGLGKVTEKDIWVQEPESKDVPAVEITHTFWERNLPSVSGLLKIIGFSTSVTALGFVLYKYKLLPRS

[11] = molecular target: Cholinesterase (Equus caballus, UniProt P81908); experiment: Inhibition of equine serum BuChE using butyrylthiocholine chloride as substrate after 15 mins by Ellman's method
Cholinesterase, sequence (P81908 whole entry): as the sequence (P81908 whole entry) above
Outline: (§1)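 Ellman assay. Equine serum or rat serum BuChE pre-incubated with test compound at various concentrations (DMSO <1%) in 0.1 M phosphate buffer pH 8.0 for 15 min at 37°C. DTNB (0.2%) added, absorbance read at 412 nm. Inhibition % = (1−Ai/Ac)×100. IC50 is the mean of three independent experiments, each run in triplicate.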

[12] = molecular target: T4, Acetylcholinesterase (Rattus norvegicus, UniProt P37136)
T4 sequence (P37136 whole entry): T1 sequence (whole entry)

[13] = molecular target: Acetylcholinesterase (Electrophorus electricus, UniProt O42275); experiment: Inhibition of electric eel AChE using acetylthiocholine chloride as substrate after 15 mins by Ellman's method
Acetylcholinesterase (Electrophorus electricus, UniProt O42275), sequence (O42275 whole entry): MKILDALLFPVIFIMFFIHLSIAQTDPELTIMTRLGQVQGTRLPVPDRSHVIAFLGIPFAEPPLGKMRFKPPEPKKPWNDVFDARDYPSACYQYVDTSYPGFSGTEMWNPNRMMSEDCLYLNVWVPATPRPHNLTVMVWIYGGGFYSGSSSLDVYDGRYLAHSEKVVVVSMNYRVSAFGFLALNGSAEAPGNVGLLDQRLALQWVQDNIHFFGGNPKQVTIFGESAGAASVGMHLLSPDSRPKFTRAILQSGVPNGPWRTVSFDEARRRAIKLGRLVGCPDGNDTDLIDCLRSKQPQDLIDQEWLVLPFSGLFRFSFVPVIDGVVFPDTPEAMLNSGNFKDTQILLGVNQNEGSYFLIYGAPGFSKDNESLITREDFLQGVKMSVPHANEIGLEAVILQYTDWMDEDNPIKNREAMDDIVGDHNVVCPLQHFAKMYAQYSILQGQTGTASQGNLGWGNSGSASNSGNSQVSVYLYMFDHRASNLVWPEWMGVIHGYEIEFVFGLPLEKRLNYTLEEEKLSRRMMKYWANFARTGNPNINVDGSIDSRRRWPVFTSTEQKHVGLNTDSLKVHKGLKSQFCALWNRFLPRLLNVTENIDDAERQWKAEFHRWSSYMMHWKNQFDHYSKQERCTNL

[14] = Inhibition of rat serum BuChE using butyrylthiocholine chloride as substrate after 15 mins by Ellman's method
Outline: as §1

SMILES	Papp at 18 h, 100 ug/ml [1] [×10⁻⁶ cm/s]	inhibition [2] [%]	inhibition [3] [%]	inhibition [4] [%]	inhibition [5] [%]	Ratio IC50 [6]	IC50 [7] [µM]	Ratio IC50 [8]	Ratio IC50 [9]	IC50 [10] [µM]	IC50 [11] [µM]	IC50 [12] [µM]	IC50 [13] [µM]	IC50 [14] [µM]
CCn1cc(C(=O)O)c(=O)c2cc(F)c(N3CCNCC3)cc21 [NORFLOXACIN]	0.1 to 0.42	–	–	–	–	–	–	–	–	–	–	–	–	–
CCn1cc(C(=O)O)c(=O)c2cc(F)c(N3CCNCC3)nc21 [ENOXACIN]	0.47 to 0.9	–	–	–	–	–	–	–	–	–	–	–	–	–
O=C1CCc2ccc(O)cc2N1	–	< 5	< 5	< 5	< 5	–	–	–	–	–	–	–	–	–
Cn1c(=O)c2c(ncn2C)n(C)c1=O [CAFFEINE]	1.28 to 1.3	–	–	–	–	–	–	–	–	–	–	–	–	–
Cn1c(=O)c2[nH]cnc2n(C)c1=O.O [THEOPHYLLINE]	0.1 to 0.12	–	–	–	–	–	–	–	–	–	–	–	–	–
O=C1CCc2ccc(OCCCCCCN3CCN(Cc4ccccc4)CC3)cc2N1	–	–	–	–	–	1.3	4.3	0.5	0.7	5.7	6.6	17.9	12.9	24
O=C1CCc2ccc(OCCCN3CCN(Cc4ccccc4)CC3)cc2N1	–	–	–	–	–	2.7	21.8	14.9	3.3	6.6	19.4	12.6	1.3	34.2
O=C1CCc2ccc(OCCCCN3CCN(c4ccccn4)CC3)cc2N1	–	–	–	–	–	1.9	10.1	0.6	1.5	6.9	8.4	21	13.8	40
C#CCN(CCCCCCOc1ccc2c(c1)NC(=O)CC2)Cc1ccccc1	–	–	–	–	–	1.9	3.8	0.2	3.8	1	2.4	13	13.7	24.5
O=C1CCc2ccc(OCCCCCCN3CCc4ccccc4C3)cc2N1	–	–	–	–	–	1.1	4.4	0.1	1.3	3.4	1.2	10.8	8.2	11.7
CC(C)N1CCN(CCCCCCOc2ccc3c(c2)NC(=O)CC3)CC1	–	–	–	–	–	0.7	24.9	2.7	3.7	6.8	2	2.43	0.76	1.8
O=C1CCc2ccc(OCCCN3CCc4ccccc4C3)cc2N1	–	–	–	–	–	0.8	18.8	0.4	2.2	8.6	5.5	15.5	13.3	12.6
